Key:
MCF7 [1] = test: Reduction of cell number of hormone sensitive MCF-7 human breast cancer cells at 10e-5 M
MCF7 [2] = test: Inhibition of [3H]thymidine incorporation into hormone sensitive MCF-7 human breast cancer cells at 10e-5 M; format: functional
Outline: (§1)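 MCF-7 cells kept two weeks in medium with 5% charcoal-treated calf serum, 37 °C, 5% CO₂. About 2×10⁴ cells per well; compound added next day in 0.1% ethanol, ethanol-only controls, medium changed on day 4. Cells counted on day 7 by Coulter counter; [³H]thymidine 1 μCi/well for 2 h. Mean of six dishes.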

[3] = molecular target: Estrogen receptor (Bos taurus) (UniProt Q9XSB5+P49884); test: Evaluated for relative binding affinity (RBA) for calf uterine estrogen receptor; format: protein assay
Outline: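 Calf uterine cytosol (105000g supernatant; final protein 3 mg/mL) in Tris-EDTA-azide buffer pH 7.5. Incubated with 5 nM [³H]estradiol and competitor (10⁻⁹–10⁻⁴ M) for 18 h at 4 °C. Free ligand removed with dextran-coated charcoal, bound counted by scintillation. Nonspecific binding measured with 5 μM estradiol. RBA = estradiol/competitor molar ratio at 50% displacement ×100.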

MCF7 [4] = test: Inhibition of [3H]thymidine incorporation into hormone sensitive MCF-7 human breast cancer cells at 10e-6 M; format: functional
Outline: as §1

MCF7 [5] = test: Reduction of cell number of hormone sensitive MCF-7 human breast cancer cells at 10e-6 M

Row | relative binding affinity (RBA) [3] | Compound | further results
1 | 6.5 | CCn1c2ccc(O)cc2c2ccc3cc(O)ccc3c21 | cell number (MCF7 [1]): 5200; Activity (MCF7 [2]): 1040; Activity (MCF7 [4]): 26460; cell number (MCF7 [5]): 24100
2 | 38 | CCCn1c2c(c3ccc(O)cc31)CCc1cc(O)ccc1-2 | 
3 | 0.8 | CCn1c2c(c3ccc(O)cc31)CCc1ccccc1-2 | 
4 | 1.9 | CCn1c2c(c3cc(O)ccc31)CCc1c(O)cccc1-2 | 
5 | 3.6 | CCn1c2cc(O)ccc2c2ccc3ccc(O)cc3c21 | 
6 | 0.06 | CCn1c2c(c3cc(O)ccc31)CCc1ccccc1-2 | 
7 | 9.5 | CCCCn1c2c(c3ccc(O)cc31)CCc1cc(O)ccc1-2 | 
8 | 0.01 | CCn1c2cc(O)ccc2c2ccc3ccccc3c21 | 
9 | 1.8 | CCn1c2c(c3ccccc31)CCc1cc(O)ccc1-2 | 
10 | 13 | CCCn1c2cc(O)ccc2c2ccc3cc(O)ccc3c21 | 
11 | 20 | CCn1c2cc(O)ccc2c2ccc3cc(O)ccc3c21 | 
12 | 0.7 | CCn1c2c(c3cc(O)ccc31)CCc1ccc(O)cc1-2 | 
13 | 9.7 | CCn1c2c(c3ccc(O)cc31)CCc1ccc(O)cc1-2 | 
14 | 0.1 | CCn1c2ccc(O)cc2c2ccc3c(O)cccc3c21 | 
15 | 0.65 | CCn1c2cc(O)ccc2c2ccc3c(O)cccc3c21 | 
